The text below walks through data of paper PMC5091360 (Science Advances, 2016).

Data set [1] relates to human VEGFR-1. The data set is described as follows: FLISA binding assay, NRP-1 to VEGFR-1. The note with it: human NRP-1; peptide 100 μg/ml; FLISA, duplicate wells. The method, boiled down:
(§1)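 Human VEGFR-1 extracellular domain coated at 200 ng per well in PBS overnight at 4°C, then blocked with Odyssey blocking buffer. Wells incubated with NRP-1 or NRP-2 in PBS with 10% (v/v) DMSO and 10% blocking buffer, with or without peptide (100 μg/ml). Bound NRP detected with goat anti-NRP-1 or anti-NRP-2 serum (1:100), then IRDye 680LT anti-goat, by infrared scanning. Duplicate wells; ANOVA with Tukey.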

Data set [2] is described as follows: solubility in Matrigel compared to aqueous media. It counts as physicochemical.
Data set [3] concerns IgD2-3 domains from human VEGFR-3. The data set is described as follows: VEGF-C binding to recombinant VEGFR-3 IgD2-3. The note with it: synthetic peptide added; FLISA, duplicate wells.
Data set [4] deals with human VEGFR-1. The data set is described as follows: FLISA binding assay, NRP-2 to VEGFR-1. The note with it: rat NRP-2; peptide 100 μg/ml; FLISA, duplicate wells. The method, boiled down:
as §1

Data set [5] in a line: presence in the vitreous humor after topical application. The conditions noted are these: applied topically. It is filed as in vivo.
For the next data set, the system named is human PDGFR-β. Put plainly: growth factor binding assay. The note with it: PDGF-BB 20 ng/ml; peptide 100 μg/ml; FLISA, duplicate wells. Summed up:
(§2)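 Human FGFR-1 or PDGFR-β coated at 200 ng per well in PBS overnight at 4°C and blocked. Wells incubated with human FGF-1 or PDGF-BB (each 20 ng/ml) in PBS with 10% (v/v) DMSO and 10% blocking buffer, with or without peptide (100 μg/ml). Bound ligand detected with goat antiserum (1:200), then IRDye 680LT anti-goat, by infrared fluorescence. Duplicate wells; ANOVA with Tukey.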

In data set [6] the test system is IgD2 domain from human VEGFR-3. Put plainly: VEGF-C binding to recombinant VEGFR-3 IgD2. The conditions noted are these: synthetic peptide added; FLISA, duplicate wells.
In another data set the test system is human FGFR-1. Put plainly: growth factor binding assay. The note with it: FGF-1 20 ng/ml; peptide 100 μg/ml; FLISA, duplicate wells. The method, boiled down: as §2

Regarding WVCSGG, in the data set with human VEGFR-1 [1], the “effect on NRP-1 interaction with VEGFR-1” value is recorded as “not affected by peptide PCAIWF or WVCSGG”. In addition, the “solubility in Matrigel” value in data set [2] is listed as “fairly soluble in Matrigel compared to aqueous media”. Further, the “inhibition of VEGF-C binding to IgD2-3” value in data set [3] is “both prevented binding of VEGF-C to IgD2 and IgD2-3”. The “effect on NRP-2 interaction with VEGFR-1” value with human VEGFR-1 [4] is “not affected by peptide PCAIWF or WVCSGG”. In addition, in data set [5], the “presence in the vitreous humor after topical application” value is “not found in the vitreous humor if applied topically to the retina”. Also, in the data set with human PDGFR-β, the “effect on binding of PDGF-BB to PDGFR-β” value was “no effect”. In addition, in data set [6], the “inhibition of VEGF-C binding to IgD2” value was “both prevented binding of VEGF-C to IgD2 and IgD2-3”. In the data set on human FGFR-1, the “effect on binding of basic human FGF to FGFR-1α” value is “no effect”.
